The list is not random: actives were taken first. Their share in the collection is about 2%.
Beta2AR agonist: beta2AR agonists driving receptor internalization, primary screen, cell-based, FAP fluorogen, flow cytometry; Am2.2-beta2AR cells; response, % (concentration not given with the values); 340,000 tested, 0.43% active; AID 504454, 2011;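 active means response above a set limit, near 3 SD of response in nonfluorescent compounds, cut at about 42% in these data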
Hep lipid drop: inhibitors of hepatocyte lipid droplet formation, primary screen, imaging, high-throughput imaging, BODIPY stain; AID 1656, 2009; AML12 mouse hepatocytes, oleate lipid droplets; inhibition, % at 6.5 µM; 240,000 tested, 0.4% active;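 active means lipid droplet intensity inhibited by at least 50%, with more than 500 cells counted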
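Test system: AML12 hepatocytes (mouse); reagent: oleate loading, 100 µM; dosing: one dose, 6.5 µM compound; incubation: overnight exposure; signal: fluorescence imaging, 20x objective, two fields per well; read-out basis: % inhibition of corrected integrated BODIPY droplet signal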
Arrestin-AP2 inh: inhibitors of beta-arrestin/AP2 binding, primary screen, biochemical, GPCR trafficking, flow cytometry; 340,000 tested, 0.31% active; beta-arrestin 1 C-terminal peptide binding to AP2 beta2-adaptin appendage (human); AID 504490, 2011; inhibition, % at 10 µM; FITC-arrestin peptide / GST-AP2 beads; AP2 beta2 appendage carries R879A mutation;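 active means inhibition above a set limit, near 3 SD of compounds lacking own fluorescence, cut at about 54% in these data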;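 further: plate controls were DMSO wells for no effect and 5 µM unlabelled arrestin peptide for full effect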
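Material – AP2 appendage R879A on GSH beads · Buffer or medium – PBS with 0.05% Tween 20 and 0.1% BSA · Probe or stimulus – fluorescein-tagged arrestin peptide at 50 nM final · Incubation – compound with beads 12 min RT, then probe 1 h RT · Detection – high-throughput flow cytometry of beads, ex 488, em 535 nm · Evaluation – percent response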
GRK2 inh: compounds blocking aptamer binding on GRK2 – biochemical, human GRK2, bead flow cytometry, HTS, primary screen. AID 488847, 2010. FAM-aptamer displacement from GRK2. 330,000 tested, 0.59% active. inhibition of aptamer binding, % at 10 µM;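 active means inhibition of aptamer binding above 40%, roughly 3 SD of noise, on plates passing a quality check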;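 further: median bead fluorescence of bound FAM aptamer so fluorescent compounds give negative values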
NTR1 agonist: agonists of human NTR1, primary screen, imaging, U2OS cells, beta-arrestin-GFP, high content; Neurotensin receptor type 1 (Homo sapiens), P30989; NTR1-U2OS beta-arrestin-GFP spot imaging, agonist mode; activation, % at 20 µM; 330,000 tested, 0.17% active;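 active means activation at or above 40% of the spot to cytoplasm intensity ratio, with at least 20 cells analyzed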;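 further: 0% = DMSO without peptide and 100% = 100 nM NTR1 peptide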
Target sequence (P30989 whole entry, looked up): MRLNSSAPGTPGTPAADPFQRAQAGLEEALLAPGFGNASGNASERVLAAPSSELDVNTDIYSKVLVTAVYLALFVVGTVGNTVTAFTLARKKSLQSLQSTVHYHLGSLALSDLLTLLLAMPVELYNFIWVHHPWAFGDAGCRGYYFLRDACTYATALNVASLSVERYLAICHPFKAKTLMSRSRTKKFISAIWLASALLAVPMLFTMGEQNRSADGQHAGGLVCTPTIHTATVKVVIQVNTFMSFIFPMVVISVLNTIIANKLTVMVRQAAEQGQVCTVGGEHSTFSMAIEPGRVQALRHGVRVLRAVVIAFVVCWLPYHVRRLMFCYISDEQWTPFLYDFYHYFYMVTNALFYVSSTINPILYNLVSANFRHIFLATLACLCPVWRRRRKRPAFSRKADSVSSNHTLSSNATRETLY
TAG inh: inhibitors of triacylglycerol accumulation, primary screen, cell-based, uHTS, fluorescence, H9c2 | H9c2 cells, Nile Red lipid (TAG) fluorescence; cells loaded with 200 µM oleic acid | inhibition, % at 12.5 µM | 230,000 tested, 0.66% active | AID 651582, 2012;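 active means pattern-corrected inhibition of lipid staining of at least 50% with the nuclear-stain viability signal not falling by more than 50%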;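 further: 0% = DMSO wells and 100% = triacsin C control wells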
Lipid drop inh: hepatocyte lipid droplet accumulation inhibitors, confirmation, imaging, AML12 mouse hepatocytes, single concentration, high-content; shares compounds with Hep lipid drop; 870 tested, 65% active; BODIPY lipid droplet imaging; droplets induced with 100 µM oleic acid; inhibition, % at 5.2 µM;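 active means inhibition of lipid droplet metric at least 50%, with more than 300 cells in each of four replicates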;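 further: plate controls were DMSO with oleic acid for no effect and 5 µM Triacsin-C for full effect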
AML12 tox img: AML12 hepatocyte cytotoxicity, counter-screen for hepatic lipid droplet formation project, imaging, DAPI nuclear morphology imaging | z-score at 5 µM | 870 tested, 3% active | AML12 mouse hepatocytes; hits give high values; cells fed 100 µM oleate overnight | shares compounds with Hep lipid drop; in the data active means z-score above about 6.3;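 further: compound exposure lasted overnight at 37 °C before fixation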
AML12 tox ATP: AML12 hepatocyte cytotoxicity, confirmation, cytotoxicity control for hepatic lipid droplet formation project, cell-based, single concentration; AML12 mouse hepatocyte viability, ATP luminescence; cells loaded with 100 µM oleic acid; cytotoxicity, % at 50 µM; 530 tested, under 10 active; shares compounds with Hep lipid drop;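 active means cytotoxicity above 50% in each of four replicates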;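 further: compound exposure lasted overnight at 37 °C before the ATP read; 0% = DMSO-treated cells and 100% = wells with no cells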
Starred values were filed as active, the others as inactive.

COc1ccc(-c2cnc3c(NC(C)=O)cc(-c4cccc(NS(C)(=O)=O)c4)cn23)cc1OC was read as TAG inh -9.
`CNc1nc(C)c(C(=O)c2ccc(Cl)cc2)s1` gave Beta2AR agonist 9, Hep lipid drop 65*, Arrestin-AP2 inh -8, GRK2 inh 0, NTR1 agonist 0, TAG inh 7, Lipid drop inh 22 and AML12 tox img -0.14.
`Cc1ccc(-n2nc3c(=O)n(CC(=O)NC4CCCCC4)nc(C)c3c2C)cc1` gave Beta2AR agonist 4, Hep lipid drop 57*, Arrestin-AP2 inh 2, GRK2 inh 0, NTR1 agonist 1, Lipid drop inh 88*, AML12 tox img -0.23 and AML12 tox ATP 17.
Screening Cc1ccc(C(=O)NCCc2nc3ccccc3[nH]2)cc1[N+](=O)[O-] returned Beta2AR agonist -16, Hep lipid drop 82*, Arrestin-AP2 inh 0, GRK2 inh 2, NTR1 agonist 0, Lipid drop inh 94*, AML12 tox img -0.074 and AML12 tox ATP 18.
`COc1ccc2[nH]cc(C(=O)CN3CC(C)CC(C)C3)c2c1` (configuration not stated) gave Beta2AR agonist 1, Hep lipid drop -1, Arrestin-AP2 inh 14, GRK2 inh 1 and NTR1 agonist -1.
`Cc1ccc(CNC(=O)CCS(=O)(=O)c2ccc3c(c2)oc(=O)n3C)cc1` gave Beta2AR agonist -7, Hep lipid drop -3, Arrestin-AP2 inh -3, GRK2 inh 0 and NTR1 agonist 0.
For COc1ccc(C)cc1S(=O)(=O)N(CC(=O)Nc1cc([N+](=O)[O-])ccc1C)c1ccc(C)c(C)c1 the results were Beta2AR agonist -1, Hep lipid drop 51*, Arrestin-AP2 inh 15, GRK2 inh 0, NTR1 agonist 0, Lipid drop inh 57, AML12 tox img -0.35 and AML12 tox ATP 14.
Screening Cc1ccc(NC(=O)C2CCCN(S(=O)(=O)c3c(C)noc3/C=C/N(C)C)C2)cc1F (configuration not stated) returned Beta2AR agonist 6, Hep lipid drop 57*, Arrestin-AP2 inh 24, GRK2 inh 0, NTR1 agonist 5, Lipid drop inh 77*, AML12 tox img -0.69 and AML12 tox ATP 8.
Screening Cc1[nH]c2ccccc2c1C(=O)COC(=O)Cn1c(C(F)(F)F)nc2ccccc21 returned Beta2AR agonist -4, Hep lipid drop 3, Arrestin-AP2 inh 3, GRK2 inh 0 and NTR1 agonist 8.
For C=C(C)C1CC=C(C)/C(=N/Nc2ccccc2[N+](=O)[O-])C1 (configuration not stated) the results were Beta2AR agonist 0, Hep lipid drop 78*, Arrestin-AP2 inh 1, GRK2 inh 1, NTR1 agonist 10, Lipid drop inh 115*, AML12 tox img -0.4 and AML12 tox ATP 3.
`COc1ccc(/C=C\C(=O)NCc2ccc3c(c2)cc(C)n3C)cc1OC` gave Beta2AR agonist -1, Hep lipid drop 29, Arrestin-AP2 inh 6, GRK2 inh 4, NTR1 agonist -1 and TAG inh 15.

Bioassay records: PubChem BioAssay, several laboratories
